Laboratory results from ChEMBL document CHEMBL1140869, “Organocatalyzed highly atom economic one pot synthesis of tetrahydropyridines as antimalarials” (2009).
Values after ≈ are worked out from the molar mass of the structure shown.

What was measured:
Format in all cases: functional
[1] = tested on: Plasmodium falciparum; experiment: Antimalarial schizonticidal activity against Plasmodium falciparum 3D7 infected erythrocytes at 1.25 ug/ml after 30-39 hrs
How it was run: (§1)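 Schizont maturation test (WHO protocol, minor modifications): drug dilutions in complete RPMI 1640 with parasite added. Final culture was 3–4% hematocrit and 1.0–2.0% parasitized erythrocytes (>95% rings), with 0.5% AlbuMax II and 15 µM hypoxanthine. Incubated 30–39 h at 37 °C under 5% CO2. Giemsa-stained thin smears were scored for schizont maturation relative to untreated controls, giving % schizont inhibition at each concentration.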

[2] = tested on: Plasmodium falciparum; experiment: Antimalarial schizonticidal activity against Plasmodium falciparum 3D7 infected erythrocytes after 30-39 hrs; how it was run: as §1
[3] = tested on: Plasmodium falciparum; experiment: Antimalarial schizonticidal activity against Plasmodium falciparum 3D7 infected erythrocytes at 0.09 ug/ml after 30-39 hrs; how it was run: as §1
[4] = tested on: Plasmodium falciparum; experiment: Antimalarial schizonticidal activity against Plasmodium falciparum 3D7 infected erythrocytes at 10 ug/ml after 30-39 hrs; how it was run: as §1
[5] = tested on: Plasmodium falciparum; experiment: Antimalarial schizonticidal activity against Plasmodium falciparum 3D7 infected erythrocytes at 2.5 ug/ml after 30-39 hrs; how it was run: as §1
[6] = tested on: Plasmodium falciparum; experiment: Antimalarial schizonticidal activity against Plasmodium falciparum 3D7 infected erythrocytes at 0.19 ug/ml after 30-39 hrs; how it was run: as §1
[7] = tested on: Plasmodium falciparum; experiment: Antimalarial schizonticidal activity against Plasmodium falciparum 3D7 infected erythrocytes at 0.78 ug/ml after 30-39 hrs; how it was run: as §1
[8] = tested on: Plasmodium falciparum; experiment: Antimalarial schizonticidal activity against Plasmodium falciparum 3D7 infected erythrocytes at 0.39 ug/ml after 30-39 hrs; how it was run: as §1
[9] = tested on: Plasmodium falciparum; experiment: Antimalarial activity schizonticidal against Plasmodium falciparum 3D7 infected erythrocytes at 0.05 ug/ml after 30-39 hrs; how it was run: as §1
[10] = tested on: Plasmodium falciparum; experiment: Antimalarial schizonticidal activity against Plasmodium falciparum 3D7 infected erythrocytes at 5 ug/ml after 30-39 hrs; how it was run: as §1

## CCN(CC)CCCC(C)Nc1ccnc2cc(Cl)ccc12 (centres undefined) [CHLOROQUINE]
[1]
  inhibition at 1.25 µg/mL: 86%
[2]
  MIC: 0.025 mg/L (≈ 0.0782 µM)
[3]
  inhibition at 0.09 µg/mL: 86%
[4]
  inhibition at 10 µg/mL: 100%
[5]
  inhibition at 2.5 µg/mL: 97%
[6]
  inhibition at 0.19 µg/mL: 97%
[7]
  inhibition at 0.78 µg/mL: 100%
[8]
  inhibition at 0.39 µg/mL: 100%
[9]
  inhibition at 0.05 µg/mL: 54%
[10]
  inhibition at 5 µg/mL: 100%

## COC(=O)C1=C(Nc2ccc(OC)cc2)CC(c2ccc(OC)cc2)N(c2ccc(OC)cc2)C1c1ccc(OC)cc1 (centres undefined)
[1]
  inhibition at 1.25 µg/mL: 86%
[4]
  inhibition at 10 µg/mL: 100%
[5]
  inhibition at 2.5 µg/mL: 90%
[10]
  inhibition at 5 µg/mL: 100%

## CCOC(=O)C1=C(Nc2ccc(OC)cc2)CC(c2ccccc2)N(c2ccc(OC)cc2)C1c1ccccc1 (centres undefined)
[1]
  inhibition at 1.25 µg/mL: 100%
[3]
  inhibition at 0.09 µg/mL: 0%
[4]
  inhibition at 10 µg/mL: 100%
[5]
  inhibition at 2.5 µg/mL: 100%
[6]
  inhibition at 0.19 µg/mL: 0%
[7]
  inhibition at 0.78 µg/mL: 66%
[8]
  inhibition at 0.39 µg/mL: 33%
[9]
  inhibition at 0.05 µg/mL: 0%
[10]
  inhibition at 5 µg/mL: 100%

## COC(=O)C1=C(Nc2ccc(Cl)cc2)CC(c2ccc(OC)cc2)N(c2ccc(Cl)cc2)C1c1ccc(OC)cc1 (centres undefined)
[1]
  inhibition at 1.25 µg/mL: 100%
[3]
  inhibition at 0.09 µg/mL: 33%
[4]
  inhibition at 10 µg/mL: 100%
[5]
  inhibition at 2.5 µg/mL: 100%
[6]
  inhibition at 0.19 µg/mL: 41%
[7]
  inhibition at 0.78 µg/mL: 95%
[8]
  inhibition at 0.39 µg/mL: 75%
[9]
  inhibition at 0.05 µg/mL: 16%
[10]
  inhibition at 5 µg/mL: 100%

## COC(=O)C1=C(Nc2ccccc2)CC(c2ccc(OC)cc2)N(c2ccccc2)C1c1ccc(OC)cc1 (centres undefined)
[1]
  inhibition at 1.25 µg/mL: 100%
[3]
  inhibition at 0.09 µg/mL: 45%
[4]
  inhibition at 10 µg/mL: 100%
[5]
  inhibition at 2.5 µg/mL: 100%
[6]
  inhibition at 0.19 µg/mL: 47%
[7]
  inhibition at 0.78 µg/mL: 94%
[8]
  inhibition at 0.39 µg/mL: 67%
[9]
  inhibition at 0.05 µg/mL: 25%
[10]
  inhibition at 5 µg/mL: 100%

## COC(=O)C1=C(Nc2ccccc2)CC(c2ccccc2)N(c2ccccc2)C1c1ccccc1 (centres undefined)
[1]
  inhibition at 1.25 µg/mL: 100%
[3]
  inhibition at 0.09 µg/mL: 0%
[4]
  inhibition at 10 µg/mL: 100%
[5]
  inhibition at 2.5 µg/mL: 100%
[6]
  inhibition at 0.19 µg/mL: 33%
[7]
  inhibition at 0.78 µg/mL: 96%
[8]
  inhibition at 0.39 µg/mL: 90%
[9]
  inhibition at 0.05 µg/mL: 0%
[10]
  inhibition at 5 µg/mL: 100%

## CCOC(=O)C1=C(Nc2ccc(Cl)cc2)CC(c2cccs2)N(c2ccc(Cl)cc2)C1c1cccs1 (centres undefined)
[1]
  inhibition at 1.25 µg/mL: 86%
[4]
  inhibition at 10 µg/mL: 100%
[5]
  inhibition at 2.5 µg/mL: 93%
[10]
  inhibition at 5 µg/mL: 100%

## COC(=O)C1=C(Nc2ccc(OC)cc2)CC(c2cccs2)N(c2ccc(OC)cc2)C1c1cccs1 (centres undefined)
[1]
  inhibition at 1.25 µg/mL: 100%
[3]
  inhibition at 0.09 µg/mL: 25%
[4]
  inhibition at 10 µg/mL: 100%
[5]
  inhibition at 2.5 µg/mL: 100%
[6]
  inhibition at 0.19 µg/mL: 75%
[7]
  inhibition at 0.78 µg/mL: 100%
[8]
  inhibition at 0.39 µg/mL: 100%
[9]
  inhibition at 0.05 µg/mL: 16%
[10]
  inhibition at 5 µg/mL: 100%

## COC(=O)C1=C(Nc2ccccc2)CC(c2ccc(F)cc2)N(c2ccccc2)C1c1ccc(F)cc1 (centres undefined)
[1]
  inhibition at 1.25 µg/mL: 100%
[3]
  inhibition at 0.09 µg/mL: 33%
[4]
  inhibition at 10 µg/mL: 100%
[5]
  inhibition at 2.5 µg/mL: 100%
[6]
  inhibition at 0.19 µg/mL: 75%
[7]
  inhibition at 0.78 µg/mL: 100%
[8]
  inhibition at 0.39 µg/mL: 100%
[9]
  inhibition at 0.05 µg/mL: 16%
[10]
  inhibition at 5 µg/mL: 100%

## CCOC(=O)C1=C(Nc2ccccc2)CC(c2ccccc2)N(c2ccccc2)C1c1ccccc1 (centres undefined)
[1]
  inhibition at 1.25 µg/mL: 25%
[4]
  inhibition at 10 µg/mL: 100%
[5]
  inhibition at 2.5 µg/mL: 92%
[10]
  inhibition at 5 µg/mL: 100%

## COC(=O)C1=C(Nc2ccc(OC)cc2)CC(c2ccc(Br)cc2)N(c2ccc(OC)cc2)C1c1ccc(Br)cc1 (centres undefined)
[1]
  inhibition at 1.25 µg/mL: 33%
[4]
  inhibition at 10 µg/mL: 100%
[5]
  inhibition at 2.5 µg/mL: 95%
[10]
  inhibition at 5 µg/mL: 100%

## CCOC(=O)C1=C(Nc2ccccc2)CC(c2cccnc2)N(c2ccccc2)C1c1cccnc1 (centres undefined)
[1]
  inhibition at 1.25 µg/mL: 100%
[3]
  inhibition at 0.09 µg/mL: 42%
[4]
  inhibition at 10 µg/mL: 100%
[5]
  inhibition at 2.5 µg/mL: 100%
[6]
  inhibition at 0.19 µg/mL: 97%
[7]
  inhibition at 0.78 µg/mL: 100%
[8]
  inhibition at 0.39 µg/mL: 100%
[9]
  inhibition at 0.05 µg/mL: 42%
[10]
  inhibition at 5 µg/mL: 100%

## COC(=O)C1=C(Nc2ccc(OC)cc2)CC(c2cccc(Cl)c2)N(c2ccc(OC)cc2)C1c1cccc(Cl)c1 (centres undefined)
[1]
  inhibition at 1.25 µg/mL: 33%
[4]
  inhibition at 10 µg/mL: 100%
[5]
  inhibition at 2.5 µg/mL: 100%
[10]
  inhibition at 5 µg/mL: 100%

## COC(=O)C1=C(Nc2ccc(Cl)cc2)CC(c2ccc(Br)cc2)N(c2ccc(Cl)cc2)C1c1ccc(Br)cc1 (centres undefined)
[1]
  inhibition at 1.25 µg/mL: 0%
[4]
  inhibition at 10 µg/mL: 33%
[5]
  inhibition at 2.5 µg/mL: 0%
[10]
  inhibition at 5 µg/mL: 0%

## COC(=O)C1=C(Nc2ccc(Br)cc2)CC(c2ccc(OC)cc2)N(c2ccc(Br)cc2)C1c1ccc(OC)cc1 (centres undefined)
[1]
  inhibition at 1.25 µg/mL: 25%
[4]
  inhibition at 10 µg/mL: 100%
[5]
  inhibition at 2.5 µg/mL: 91%
[10]
  inhibition at 5 µg/mL: 100%

## CCOC(=O)C1=C(Nc2ccc(Cl)cc2)CC(c2ccc(Cl)cc2)N(c2ccc(Cl)cc2)C1c1ccc(Cl)cc1 (centres undefined)
[1]
  inhibition at 1.25 µg/mL: 0%
[4]
  inhibition at 10 µg/mL: 83%
[5]
  inhibition at 2.5 µg/mL: 0%
[10]
  inhibition at 5 µg/mL: 66%

## CCOC(=O)C1=C(Nc2ccc(OC)cc2)CC(c2cccc(Cl)c2)N(c2ccc(OC)cc2)C1c1cccc(Cl)c1 (centres undefined)
[1]
  inhibition at 1.25 µg/mL: 16%
[4]
  inhibition at 10 µg/mL: 100%
[5]
  inhibition at 2.5 µg/mL: 50%
[10]
  inhibition at 5 µg/mL: 92%

## COC(=O)C1=C(Nc2ccccc2)CC(c2ccc(Br)cc2)N(c2ccccc2)C1c1ccc(Br)cc1 (centres undefined)
[1]
  inhibition at 1.25 µg/mL: 46%
[4]
  inhibition at 10 µg/mL: 100%
[5]
  inhibition at 2.5 µg/mL: 85%
[10]
  inhibition at 5 µg/mL: 100%

## COC(=O)C1=C(Nc2ccccc2)CC(c2cccc(Cl)c2)N(c2ccccc2)C1c1cccc(Cl)c1 (centres undefined)
[1]
  inhibition at 1.25 µg/mL: 46%
[4]
  inhibition at 10 µg/mL: 100%
[5]
  inhibition at 2.5 µg/mL: 81%
[10]
  inhibition at 5 µg/mL: 81%

## COC(=O)C1=C(Nc2ccc(Cl)cc2)CC(c2ccc(F)cc2)N(c2ccc(Cl)cc2)C1c1ccc(F)cc1 (centres undefined)
[1]
  inhibition at 1.25 µg/mL: 93%
[4]
  inhibition at 10 µg/mL: 100%
[5]
  inhibition at 2.5 µg/mL: 100%
[10]
  inhibition at 5 µg/mL: 100%

## COC(=O)C1=C(Nc2ccccc2)CC(c2ccc(OCc3ccccc3)cc2)N(c2ccccc2)C1c1ccc(OCc2ccccc2)cc1 (centres undefined)
[1]
  inhibition at 1.25 µg/mL: 0%
[4]
  inhibition at 10 µg/mL: 23%
[5]
  inhibition at 2.5 µg/mL: 2%
[10]
  inhibition at 5 µg/mL: 2%

## COC(=O)C1=C(Nc2ccc(OC)cc2)CC(c2ccc(F)cc2)N(c2ccc(OC)cc2)C1c1ccc(F)cc1 (centres undefined)
[1]
  inhibition at 1.25 µg/mL: 100%
[3]
  inhibition at 0.09 µg/mL: 100%
[4]
  inhibition at 10 µg/mL: 100%
[5]
  inhibition at 2.5 µg/mL: 100%
[6]
  inhibition at 0.19 µg/mL: 100%
[7]
  inhibition at 0.78 µg/mL: 100%
[8]
  inhibition at 0.39 µg/mL: 100%
[9]
  inhibition at 0.05 µg/mL: 91%
[10]
  inhibition at 5 µg/mL: 100%
